CSC inhib: cancer stem cell viability inhibitors, primary screen, luminescence | cancer stem cell-like cells viability | inhibition, % at 7.5 µM | actives 1.1% (n = 300,000) | AID 2717, 2010; in the data active means inhibition above about 75%; tested in HMLE shEcad cells
Lmaj promast: Leishmania major promastigote growth inhibition, primary screen. actives 9% (n = 200,000). Leishmania major promastigotes, resazurin fluorescence viability. inhibition, % at 10 µM; in the data active means inhibition above about 50%;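 further: promastigotes grown with compound for 44 hours at 28 °C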
Beta apoptosis: inhibitors of cytokine-induced beta cell apoptosis, primary screen, luminescence | INS-1E cytokine-induced death, ATP luminescence, 48 h; percent of positive-control rescue, neutral wells zero | protection from apoptosis, % (no concentration beside the values) | actives 0.8% (n = 300,000) | AID 435005, 2010;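 active means Every replicate reaches about 75%, or at least half do and their mean reaches it too, limit read from the data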;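 further: 0% = cytokine-treated negative control wells and 100% = positive control rescue; higher means more ATP so stronger rescue from cytokine killing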
Mdm2 MdmX PPI: inhibitors of human Mdm2-MdmX association, primary screen, cell-based, luminescence, split luciferase, SaOS-2, uHTS; SaOS-2 split-luciferase Mdm2/MdmX complementation; inhibition, % at 8 µM; Protein Mdm4 (Homo sapiens) + E3 ubiquitin-protein ligase Mdm2 (Homo sapiens), …; actives 3% (n = 330,000);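 active means inhibition of at least 50% at 8 µM in the primary screen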
Target sequence (O15151 whole entry, looked up): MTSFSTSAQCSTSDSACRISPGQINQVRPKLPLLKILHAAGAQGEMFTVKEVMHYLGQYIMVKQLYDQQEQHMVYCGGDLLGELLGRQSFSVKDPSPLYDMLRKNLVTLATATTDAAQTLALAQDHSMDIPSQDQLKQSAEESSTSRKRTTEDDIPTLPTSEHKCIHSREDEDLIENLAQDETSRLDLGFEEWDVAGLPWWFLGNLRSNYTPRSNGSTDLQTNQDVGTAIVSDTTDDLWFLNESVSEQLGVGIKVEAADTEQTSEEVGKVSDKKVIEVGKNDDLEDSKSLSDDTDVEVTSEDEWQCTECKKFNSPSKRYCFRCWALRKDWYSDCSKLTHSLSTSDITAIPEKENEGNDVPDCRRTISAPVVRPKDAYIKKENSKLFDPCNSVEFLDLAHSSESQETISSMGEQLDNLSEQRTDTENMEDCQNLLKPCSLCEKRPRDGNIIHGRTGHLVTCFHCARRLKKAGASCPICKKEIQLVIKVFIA
Target sequence (Q00987 whole entry, looked up): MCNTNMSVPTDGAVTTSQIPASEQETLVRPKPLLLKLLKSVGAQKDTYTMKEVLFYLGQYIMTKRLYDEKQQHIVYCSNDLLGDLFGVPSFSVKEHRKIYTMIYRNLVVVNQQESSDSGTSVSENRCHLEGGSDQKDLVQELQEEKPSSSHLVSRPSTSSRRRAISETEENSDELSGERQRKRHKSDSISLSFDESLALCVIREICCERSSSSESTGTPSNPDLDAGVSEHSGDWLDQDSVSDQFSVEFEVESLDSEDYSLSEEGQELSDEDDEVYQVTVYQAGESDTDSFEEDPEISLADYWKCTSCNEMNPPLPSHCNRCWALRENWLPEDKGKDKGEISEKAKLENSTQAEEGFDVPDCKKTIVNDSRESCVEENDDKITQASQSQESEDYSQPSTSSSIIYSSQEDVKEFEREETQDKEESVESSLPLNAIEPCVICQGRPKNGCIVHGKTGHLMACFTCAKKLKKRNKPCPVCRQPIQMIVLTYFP
SKKanGAS inh: S. pyogenes SKKanGAS growth inhibitors in kanamycin, primary screen, streptokinase expression inhibitor project, SKKanGAS strain, BacTiter-Glo luminescence. 6 h. inhibition, % at 7.5 µM. actives 1.3% (n = 300,000). AID 1662, 2009;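 active means mean replicate score, as percent of positive control median, at least 50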;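 further: strain carries kanamycin resistance gene driven by streptokinase promoter and grows in 40 µg/ml kanamycin; loss of luminescence reflects streptokinase promoter inhibition or plain growth inhibition; 0% = median of DMSO wells and 100% = positive control at its reference dose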
T cruzi repl: inhibitors of intracellular T. cruzi growth, primary screen, luminescence, NIH3T3 host cells. T. cruzi beta-gal in NIH3T3, 90 h. inhibition, % (no concentration beside the values). actives 1.4% (n = 300,000);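 active means mean inhibition across valid replicates above about 55%, limit read from the data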;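 further: signal also drops with host cell toxicity which is not excluded here; 0% = plate median of DMSO wells and 100% = zero luminescence signal; higher percent means less beta-gal luminescence so fewer parasites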
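compound dosing = single 50 nL compound addition per well in DMSO | material = NIH/3T3 host cells with β-galactosidase reporter T. cruzi | input = 5,000 host fibroblasts per well | timing = ≥90 h infection period, 3 h prior cell attachment | read-out basis = percent inhibition of parasite-derived β-gal signal | detection = GalScreen β-gal luminescence, detergent lysis, 60 min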
Starred values were filed as active, the others as inactive; ? = inconclusive; · = not tested or not shown. A selection: hits, their analogues and other compounds. The true share with any hit is near 9.4%.

SMILES	CSC inhib	Lmaj promast	Beta apoptosis	Mdm2 MdmX PPI	SKKanGAS inh	T cruzi repl
C[C@H]1CCC[C@]2(O[C@H](CCO)C[C@@H](O)[C@@H]2O)O1	-7	·	-1	-21	-1	-19
FC(F)(F)c1cc(Nc2ccccc2)nc(-c2ccccn2)n1	5	·	7	6	77*	-6
CC(=O)C1=C(C)Nc2ncnn2C1c1ccc(O)cc1 (stereo not given)	11	·	3	-17	8	-22
COc1cc(C(=O)Nc2cccc(C)c2C)ccc1OCC(=O)N1CCOCC1	·	·	3	3	·	·
NNc1nc2c(-c3ccc(F)cc3)nnn2c2ccccc12	41	97*	5	-161	9	3
CCOc1ccc2c(c1)OC(c1ccccc1)(C(F)(F)F)NC2=O (stereo not given)	-2	-2	-2	9	0	13
C/C(=C\c1ccccc1)C(=O)N1CCN(c2cccc(C(F)(F)F)c2)CC1	-8	55*	0	-5	-10	-24
COc1ccc(S(=O)(=O)CCc2nnc(NC(=O)c3ccc(F)cc3)s2)cc1	3	·	-3	-4	-2	5
COc1ccc(-c2c[n+](CC(=O)c3ccccc3)c3n2CCCCC3)cc1	13	·	12	21	8	28
Cc1ccc(O)c(C2=NNC(c3ccc(Cl)cc3)C2)c1 (stereo not given)	19	·	7	-52	57*	4
COc1ccc(C)cc1NC(=O)CCCN1C(=O)C(c2ccccc2)Oc2cccnc21 (stereo not given)	-8	·	-9	1	5	7
Cc1ccccc1NC(=S)N1CCC(NC(=O)c2ccco2)CC1	0	-1	2	2	·	-3
Cc1ccc(NC(=O)Cc2nc(CSc3nnc(-c4ccc5c(c4)OCO5)o3)cs2)cc1	13	87*	-5	-85	15	32
O=C(CSc1ccc(F)cc1)NCC1(N2CCOCC2)CCCCC1	-8	·	-7	-4	-1	9
COc1ccc(/C=C\C(=O)CC(O)(c2ccccc2)C(F)(F)F)cc1 (stereo not given)	·	100*	·	3	-18	17
O=C(Cn1cnc2c(NCc3ccccc3)ncnc21)NCCc1cc2ccccc2[nH]1	·	·	·	16	·	·
c1ccc(N2N=C(c3cccs3)CC2c2ccco2)cc1 (stereo not given)	62	14	3	9	65*	13
CCOC(=O)C1=C(Cc2ccc(C)cc2)C(=O)c2ccccc2C1=O	20	14	0	2	64*	-23
Cc1cccc(NC(=O)c2ccc(CN3CCN(Cc4ccccc4)CC3)cc2)c1	9	100*	-4	34	-1	-1
CCOc1ccc(C2C(C#N)=C(N)N(c3sc4c(c3C#N)CCCC4)C3=C2C(=O)CCC3)cc1 (stereo not given)	6	57*	2	2	4	35
COc1ccc(/C=N/NC(=O)CN(C2=NS(=O)(=O)c3ccccc32)c2ccccc2)cc1	-5	56*	-4	-4	6	2
Cc1ccc(NC(=O)C[n+]2cc(-c3ccccc3)n3c2CCC3)cc1	-3	·	2	-3	4	-6
Cc1ccc(C(=O)CSc2ccc(-c3cccnc3)nn2)cc1	-5	-1	-9	14	3	-1
Nc1c2c(nc3ccc(Br)cc13)N(C1CCCCC1)CC2	?	101*	19	1	-8	30
O=C1Cc2cc(NS(=O)(=O)c3cc(F)ccc3F)cc3c2N1CCC3	1	·	2	6	0	-10
SMILES	CSC inhib	Lmaj promast	Beta apoptosis	Mdm2 MdmX PPI	SKKanGAS inh	T cruzi repl
Cc1cc(C)c(NC(=O)CN(C)CC(=O)N(C)CC(=O)Nc2c(Cl)cccc2Cl)c(C)c1	·	·	·	-15	·	·
COCCCNC(=O)C(=O)C1C(=O)Nc2ccccc21 (stereo not given)	-11	-9	5	-3	-10	-7
Cn1c(=O)c(=O)n(C)c2cc(S(=O)(=O)N3CCCC3C(=O)NCc3cccs3)ccc21 (stereo not given)	4	·	2	-7	8	4
CCC(=O)NC(c1cccc([N+](=O)[O-])c1)c1c(O)ccc2ccccc12 (stereo not given)	5	6	-2	21	-7	2
c1ccc(Nc2c3c(nc4ncnn24)CCC3)cc1	-7	-4	-1	8	-4	-6
O=C(c1cccc(S(=O)(=O)N2CCc3ccccc3C2)c1)N1CCN(c2ccc(O)cc2)CC1	156*	65*	-5	-12	7	20
COc1ccccc1/C=C/CN1CCC(n2nccc2NC(=O)CCc2ccccc2)CC1	2	·	78*	43	-2	33
Cc1cc(-c2ccccc2)n(-c2cc(N/N=C/c3ccccc3O)ncn2)n1	105*	100*	77*	·	·	·
CN(C)CCNC(=O)c1ccc(Sc2ccc(Br)cc2)c([N+](=O)[O-])c1	67	100*	1	25	4	77*
COc1ccc(N2C(=O)CC(NNc3nc4ccccc4s3)C2=O)cc1 (stereo not given)	-6	·	-9	17	1	-4
COc1ccc(-n2nc3c(c2NC(=O)COc2ccccc2F)CS(=O)(=O)C3)cc1	-12	·	-4	21	4	5
COc1ccccc1CNC(=O)c1ccc(-c2ccccc2Cl)o1	35	15	13	-16	52*	-2
COc1ccc(CC(=O)NCC2CCCN(Cc3ccc(F)c(OC)c3)C2)cc1 (stereo not given)	-8	·	·	-15	0	42
Cc1cc(Cl)c(OCCN2C(=O)NC(C)(C)C2=O)c(Br)c1	-9	63*	-5	18	0	0
Cc1cc2occ(CC(=O)N(CC(C)C)c3c(N)n(Cc4ccccc4)c(=O)[nH]c3=O)c2cc1C	-6	·	-5	20	-4	-3
N#CC(C#N)=NNc1ccc([N+](=O)[O-])cc1	61	·	14	26	86*	52
COc1ccccc1NC(=O)C(C)OC(=O)CCNS(=O)(=O)c1ccc(C)c(C)c1 (stereo not given)	-2	·	-1	24	-14	-13
COc1ccc(C=C(C(C)=O)C(C)=O)cc1OC	-5	41	2	11	5	-2
Cc1cc(C)cc(N(C(=O)CCC(=O)Nc2cc(C)on2)C(C(=O)NC2CCCC2)c2ccco2)c1 (stereo not given)	8	88*	-2	9	-3	0
Cc1cccc(N/N=C/c2ccc(C)s2)c1	8	·	10	-15	-1	5

Compound activity (PubChem BioAssay)
